Experimental data from ChEMBL document CHEMBL1127544, “A new series of photoactivatable and iodinatable linear vasopressin antagonists” (J Med Chem, 1994).

Experiments:
[1] = biological target: T1, Oxytocin receptor (Rattus norvegicus, UniProt P70536); experiment: Tested for inhibition constant at OT receptor of rat mammary glands
T1 sequence (P70536 whole entry): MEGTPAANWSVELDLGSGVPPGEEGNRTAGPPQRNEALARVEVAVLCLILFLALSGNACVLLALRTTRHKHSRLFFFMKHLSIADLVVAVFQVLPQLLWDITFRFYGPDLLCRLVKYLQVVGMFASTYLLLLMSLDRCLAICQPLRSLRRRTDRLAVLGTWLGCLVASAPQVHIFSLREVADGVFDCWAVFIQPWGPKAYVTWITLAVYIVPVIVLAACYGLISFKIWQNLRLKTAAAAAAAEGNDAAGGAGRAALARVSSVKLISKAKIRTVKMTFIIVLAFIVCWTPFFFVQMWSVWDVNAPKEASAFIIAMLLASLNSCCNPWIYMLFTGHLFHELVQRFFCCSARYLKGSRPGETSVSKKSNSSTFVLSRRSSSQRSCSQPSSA
Procedure, shortened: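 Rat mammary gland membranes (female rat), 2 or 5 μg/assay, 45 min at 30 °C in 50 mM Tris-HCl pH 7.4, 5 mM MgCl2, 1 mg/mL BSA. Competition against 60 pM [125I]d(CH2)5[Tyr(Me)2,Thr4,Orn8,Tyr-NH2 9]VT. Nonspecific binding with 1 μM oxytocin. Filtration over GF/C. Triplicate determinations.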

[2] = biological target: T2, Vasopressin V1a receptor (Rattus norvegicus, UniProt P30560); experiment: Tested for inhibition constant determined from vasopressin induced inositol phosphates accumulation performed on WRK1 cell line of V1a receptor subtype; type: cell-based
Procedure, shortened: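 WRK1 cells prelabeled 3 days with myo-[3H]inositol (2 μCi/mL), then serum-starved 30 min. Preincubated 15 min at 37 °C in PBS with 10 mM LiCl, 1 mg/mL BSA and analogue, then 3 nM AVP or vehicle for 6 min. Stopped with perchloric acid. Total inositol phosphates separated on Dowex. Ki act derived from the antagonism curves. At least three experiments in duplicate.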

[3] = biological target: T2, Vasopressin V1a receptor; experiment: Inhibition constant for V1a receptor of rat liver membrane
Procedure, shortened: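 Competition binding on rat liver membranes (male rat), 5 or 10 μg/assay, 45 min at 30 °C in the dark. Unlabeled peptide 10^-11 to 10^-7 or 10^-6 M against 60 pM [125I]Phaa-D-Tyr(Me)-Phe-Gln-Asn-Arg-Pro-Arg-Tyr-NH2. Nonspecific binding with 1 μM vasopressin. Separation by GF/C filtration. Ki = IC50 × Kd/(Kd + [tracer]), tracer Kd 0.06 nM. Triplicates.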

[4] = biological target: Vasopressin V2 receptor (Rattus norvegicus, UniProt Q00788); experiment: Tested for inhibition constant at V2 receptor of rat kidney membrane
Procedure, shortened: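 Rat renal medullary membranes (male rat, freshly prepared), 28.5 μg/assay, 45 min at 30 °C in 50 mM Tris-HCl pH 7.4, 5 mM MgCl2, 1 mg/mL BSA. Competition against 10^-9 M [3H]AVP. Nonspecific binding with 1 μM vasopressin. Filtration over GF/C. Triplicate determinations.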

[5] = biological target: T2, Vasopressin V1a receptor; experiment: Tested for dissociation constant at V1a receptor of rat liver membrane
Procedure, shortened: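 Saturation binding of the 125I-labeled azido analogues on rat liver membranes (5 μg), rising labeled-ligand concentrations, run as the competition protocol (45 min, 30 °C, Tris-HCl pH 7.4, MgCl2, BSA, filtration). Nonspecific binding with 250-fold excess of the matching unlabeled analogue. Kd from Scatchard plot. Triplicate values, three independent experiments.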

T2 sequence (P30560 whole entry): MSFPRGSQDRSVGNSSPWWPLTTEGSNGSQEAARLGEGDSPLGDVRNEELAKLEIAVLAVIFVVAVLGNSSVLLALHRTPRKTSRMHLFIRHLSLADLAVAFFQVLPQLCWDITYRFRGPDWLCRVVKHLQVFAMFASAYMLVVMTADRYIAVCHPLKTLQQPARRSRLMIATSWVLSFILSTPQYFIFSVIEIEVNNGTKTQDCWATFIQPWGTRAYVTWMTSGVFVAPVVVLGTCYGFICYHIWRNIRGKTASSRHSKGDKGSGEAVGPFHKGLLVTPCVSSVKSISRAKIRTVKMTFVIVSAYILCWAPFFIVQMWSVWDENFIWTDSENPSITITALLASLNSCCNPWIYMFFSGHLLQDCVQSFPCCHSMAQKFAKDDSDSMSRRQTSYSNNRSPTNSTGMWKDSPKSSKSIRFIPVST
Chain of Vasopressin V2 receptor (Q00788 whole entry): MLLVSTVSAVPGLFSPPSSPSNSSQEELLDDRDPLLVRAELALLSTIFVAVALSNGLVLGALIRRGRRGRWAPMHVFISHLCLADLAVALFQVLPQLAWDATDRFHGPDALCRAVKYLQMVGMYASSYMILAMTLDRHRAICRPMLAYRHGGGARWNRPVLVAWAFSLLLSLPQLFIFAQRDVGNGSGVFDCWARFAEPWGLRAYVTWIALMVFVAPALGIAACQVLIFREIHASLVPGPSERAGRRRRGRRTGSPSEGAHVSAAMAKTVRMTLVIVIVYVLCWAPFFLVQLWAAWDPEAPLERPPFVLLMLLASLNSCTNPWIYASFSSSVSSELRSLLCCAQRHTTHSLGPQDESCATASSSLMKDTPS

SMILES | Ki [1] [nM] | Ki [2] [nM] | Ki [3] [nM] | Ki [4] [nM] | Kd [5] [nM]
COc1ccc(C[C@@H](NC(=O)c2ccc(N=[N+]=[N-])cc2)C(=O)N[C@@H](Cc2ccccc2)C(=O)N[C@@H](CCC(N)=O)C(=O)N[C@@H](CC(N)=O)C(=O)N[C@@H](CCCNC(=N)N)C(=O)N2CCC[C@H]2C(=O)N[C@@H](CCCNC(=N)N)C(=O)N[C@@H](Cc2ccc(O)cc2)C(N)=O)cc1 | – | – | 20 | – | –
COc1ccc(C[C@@H](NC(=O)CCCc2ccc(N=[N+]=[N-])cc2)C(=O)N[C@@H](Cc2ccccc2)C(=O)N[C@@H](CCC(N)=O)C(=O)N[C@@H](CC(N)=O)C(=O)N[C@@H](CCCN=C(N)N)C(=O)N2CCC[C@H]2C(=O)N[C@@H](CCCN=C(N)N)C(=O)N[C@@H](Cc2ccc(O)cc2)C(N)=O)cc1 (stereo in doubt; 17) | – | – | 0.04 | – | –
COc1ccc(C[C@@H](NC(=O)Cc2ccc(N=[N+]=[N-])cc2)C(=O)N[C@@H](Cc2ccccc2)C(=O)N[C@@H](CCC(N)=O)C(=O)N[C@@H](CC(N)=O)C(=O)N[C@@H](CCCNC(=N)N)C(=O)N2CCC[C@H]2C(=O)N[C@@H](CCCNC(=N)N)C(=O)N[C@@H](Cc2ccc(O)cc2)C(N)=O)cc1 (stereo in doubt; 13) | – | – | 0.12 | – | –
COc1ccc(C[C@@H](NC(=O)c2cccc(N=[N+]=[N-])c2)C(=O)N[C@@H](Cc2ccccc2)C(=O)N[C@@H](CCC(N)=O)C(=O)N[C@@H](CC(N)=O)C(=O)N[C@@H](CCCN=C(N)N)C(=O)N2CCC[C@H]2C(=O)N[C@@H](CCCN=C(N)N)C(=O)N[C@@H](Cc2ccc(O)cc2)C(N)=O)cc1 | – | – | 17.8 | – | –
COc1ccc(C[C@@H](NC(=O)CCc2cccc(N=[N+]=[N-])c2)C(=O)N[C@@H](Cc2ccccc2)C(=O)N[C@@H](CCC(N)=O)C(=O)N[C@@H](CC(N)=O)C(=O)N[C@@H](CCCNC(=N)N)C(=O)N2CCC[C@H]2C(=O)N[C@@H](CCCNC(=N)N)C(=O)N[C@@H](Cc2ccc(O)cc2)C(N)=O)cc1 (stereo in doubt; 21) | 1.4 | 0.13 | 0.27 | 16 | 0.054
COc1ccc(C[C@@H](NC(=O)Cc2cccc(N=[N+]=[N-])c2)C(=O)N[C@@H](Cc2ccccc2)C(=O)N[C@@H](CCC(N)=O)C(=O)N[C@@H](CC(N)=O)C(=O)N[C@@H](CCCNC(=N)N)C(=O)N2CCC[C@H]2C(=O)N[C@@H](CCCNC(=N)N)C(=O)N[C@@H](Cc2ccc(O)cc2)C(N)=O)cc1 (stereo in doubt; 14) | – | – | 0.31 | – | –

The next lines start with the values.

Ki [1] [nM] | Ki [2] [nM] | Ki [3] [nM] | Ki [4] [nM] | Kd [5] [nM] | SMILES
0.65 | 0.24 | 1.1 | 10 | – | COc1ccc(C[C@@H](NC(=O)Cc2cccc(N=[N+]=[N-])c2)C(=O)N[C@@H](Cc2ccccc2)C(=O)N[C@@H](CCC(N)=O)C(=O)N[C@@H](CC(N)=O)C(=O)N[C@@H](CCCNC(=N)N)C(=O)N2CCC[C@H]2C(=O)N[C@@H](CCCNC(=N)N)C(=O)N[C@@H](Cc2ccc(O)cc2)C(N)=O)cc1 (stereo in doubt; 19)
37.7 | 0.11 | 0.47 | 1.6 | 0.19 | COc1ccc(C[C@@H](NC(=O)CCc2ccc(N=[N+]=[N-])cc2)C(=O)N[C@@H](Cc2ccccc2)C(=O)N[C@@H](CCC(N)=O)C(=O)N[C@@H](CC(N)=O)C(=O)N[C@@H](CCCN=C(N)N)C(=O)N2CCC[C@H]2C(=O)N[C@@H](CCCN=C(N)N)C(=O)N[C@@H](Cc2ccc(O)cc2)C(N)=O)cc1 (stereo in doubt; 20)
18 | – | – | – | – | COc1ccc(C[C@@H](NC(=O)CCCc2ccc(N=[N+]=[N-])cc2)C(=O)N[C@@H](Cc2ccccc2)C(=O)N[C@@H](CCC(N)=O)C(=O)N[C@@H](CC(N)=O)C(=O)N[C@@H](CCCN=C(N)N)C(=O)N2CCC[C@H]2C(=O)N[C@@H](CCCN=C(N)N)C(=O)N[C@@H](Cc2ccc(O)cc2)C(N)=O)cc1 (stereo in doubt; 22)
4.8 | 0.2 | 0.59 | 8 | 0.15 | COc1ccc(C[C@@H](NC(=O)Cc2ccc(N=[N+]=[N-])cc2)C(=O)N[C@@H](Cc2ccccc2)C(=O)N[C@@H](CCC(N)=O)C(=O)N[C@@H](CC(N)=O)C(=O)N[C@@H](CCCNC(=N)N)C(=O)N2CCC[C@H]2C(=O)N[C@@H](CCCNC(=N)N)C(=O)N[C@@H](Cc2ccc(O)cc2)C(N)=O)cc1 (stereo in doubt; 18)
– | – | 0.16 | – | – | COc1ccc(C[C@@H](NC(=O)CCc2cccc(N=[N+]=[N-])c2)C(=O)N[C@@H](Cc2ccccc2)C(=O)N[C@@H](CCC(N)=O)C(=O)N[C@@H](CC(N)=O)C(=O)N[C@@H](CCCNC(=N)N)C(=O)N2CCC[C@H]2C(=O)N[C@@H](CCCNC(=N)N)C(=O)N[C@@H](Cc2ccc(O)cc2)C(N)=O)cc1 (stereo in doubt; 16)
– | – | 0.2 | – | – | COc1ccc(C[C@@H](NC(=O)CCc2ccc(N=[N+]=[N-])cc2)C(=O)N[C@@H](Cc2ccccc2)C(=O)N[C@@H](CCC(N)=O)C(=O)N[C@@H](CC(N)=O)C(=O)N[C@@H](CCCN=C(N)N)C(=O)N2CCC[C@H]2C(=O)N[C@@H](CCCN=C(N)N)C(=O)N[C@@H](Cc2ccc(O)cc2)C(N)=O)cc1 (stereo in doubt; 15)
